Measurements: ChEMBL document CHEMBL1126653, “Structure-function studies of amphiphilic antibacterial peptides” (1993)
Converted amounts (≈) assume the structure as drawn. One block for each compound: values may come before it. Peptide text beside a SMILES is read from it.

Columns and labels:
[1] = Hemolytic activity towards human erythrocytes is evaluated for magainin 2 at peptide concentration of 25 ug/mL; type: functional
Outline: (§1)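 Washed human erythrocytes from healthy volunteers (3 mL packed cells, PBS pH 7.4 washes, diluted to 20 mL) exposed to peptide in PBS at 25-200 µg/mL, 30 min at 37 °C; supernatant absorbance at 576 nm after centrifugation; 0.1% Triton X-100 taken as 100% hemolysis; duplicates.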

Shigella flexneri = experiment: Compound tested for the antimicrobial activity against Shigella flexneri; type: functional
Outline: (§2)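 MIC by microbroth dilution in Tryptic Soy Broth; inoculum 5×10^5 CFU/mL; plates incubated 18-20 h at 37 °C; assay pH approximately 7.4.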

Enterobacter cloacae [2] = experiment: (§3) Compound tested for the antimicrobial activity against Enterobacter cloacae ROS; type: functional; outline: as §2
[3] = Hemolytic activity towards human erythrocytes is evaluated for magainin 2 at peptide concentration of 50 µg/mL; type: functional; outline: as §1
Klebsiella pneumoniae = experiment: Compound tested for the antimicrobial activity against Klebsiella pneumoniae; type: functional; outline: as §2
Pseudomonas aeruginosa [4] = experiment: Compound tested for in vitro susceptibility against ATCC strain 27853 of Pseudomonas aeruginosa; type: functional; settings: ATCC 27853
Outline: (§4)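 Microbroth dilution in Tryptic Soy Broth; inoculum 5×10^5 CFU/mL; plates incubated at 37 °C for 18-20 h; value reported as minimal inhibitory concentration (µg/mL).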

Proteus mirabilis = experiment: Compound tested for the antimicrobial activity against Proteus mirabilis; type: functional; outline: as §4
[5] = Hemolytic activity towards human erythrocytes is evaluated for magainin 2 at peptide concentration of 100 µg/mL; type: functional; outline: as §1
Enterobacter cloacae [6] = experiment: Compound tested for the antimicrobial activity against Enterobacter cloacae; type: functional; outline: as §4
[7] = tested on: Salmonella enterica subsp. enterica serovar Anatum; experiment: Compound tested for the antimicrobial activity against S. a natum; type: functional, salmoneila anatum; outline: as §4
Staphylococcus aureus [8] = experiment: Compound tested for in vitro susceptibility against ATCC strain 29213 of Staphylococcus aureus; type: functional; outline: as §4
[9] = Hemolytic activity towards human erythrocytes is evaluated for magainin 2 at peptide concentration of 200 µg/mL; type: functional; outline: as §1
Escherichia coli = experiment: Compound tested for in vitro susceptibility against ATCC strain 25922 of Escherichia coli; type: functional; settings: ATCC25922; outline: as §4
[10] = tested on: Acinetobacter calcoaceticus subsp. anitratus; experiment: (§5) Compound tested for the antimicrobial activity against Acinetobacter anitratus; type: functional, aeinetobacter anitrotap; outline: as §2
Staphylococcus aureus [11] = experiment: Compound tested for the activity against Staphylococcus aureus strain 1; type: functional; outline: as §4
Pseudomonas aeruginosa [12] = experiment: Compound tested for the antimicrobial activity against Pseudomonas aeruginosa strain 3; type: functional; outline: as §4
Pseudomonas aeruginosa [13] = experiment: Compound tested for the antimicrobial activity against Pseudomonas aeruginosa strain ATCC 25916; type: functional; outline: as §4
Pseudomonas aeruginosa [14] = experiment: Compound tested for the antimicrobial activity against Pseudomonas aeruginosa strain 2; type: functional; outline: as §4
Staphylococcus aureus [15] = experiment: Compound tested for the activity against Staphylococcus aureus strain 2; type: functional; outline: as §4
Pseudomonas aeruginosa [16] = experiment: Compound tested for the antimicrobial activity against Pseudomonas aeruginosa strain 9; type: functional; outline: as §4
Enterobacter cloacae [17] = experiment: as §3; type: functional, enterobacter cloacaeros; outline: as §2
Pseudomonas aeruginosa [18] = experiment: Compound tested for the antimicrobial activity against Pseudomonas aeruginosa strain 5; type: functional; outline: as §4
Pseudomonas aeruginosa [19] = experiment: Compound tested for the antimicrobial activity against Pseudomonas aeruginosa strain 11; type: functional; outline: as §4
Staphylococcus aureus [20] = experiment: Compound tested for the activity against Staphylococcus aureus strain 5; type: functional; outline: as §4
Staphylococcus aureus [21] = experiment: Compound tested for the activity against Staphylococcus aureus strain 3; type: functional; outline: as §4
Staphylococcus aureus [22] = experiment: Compound tested for the activity against Staphylococcus aureus strain 11; type: functional; outline: as §4
Staphylococcus aureus [23] = experiment: Compound tested for the activity against Staphylococcus aureus strain 8; type: functional; outline: as §4
Staphylococcus aureus [24] = experiment: Compound tested for the activity against Staphylococcus aureus strain 4; type: functional; outline: as §4
Staphylococcus aureus [25] = experiment: Compound tested for the activity against Staphylococcus aureus strain 10; type: functional; outline: as §4
Pseudomonas aeruginosa [26] = experiment: Compound tested for the antimicrobial activity against Pseudomonas aeruginosa strain 4; type: functional; outline: as §4
[27] = tested on: Acinetobacter calcoaceticus subsp. anitratus; experiment: as §5; type: functional; outline: as §2
Staphylococcus aureus [28] = experiment: Compound tested for the activity against Staphylococcus aureus strain ATCC 28953; type: functional; outline: as §4
Pseudomonas aeruginosa [29] = experiment: Compound tested for the antimicrobial activity against Pseudomonas aeruginosa strain 8; type: functional; outline: as §4
Pseudomonas aeruginosa [30] = experiment: Compound tested for the antimicrobial activity against Pseudomonas aeruginosa strain 1; type: functional; outline: as §4
Staphylococcus aureus [31] = experiment: Compound tested for the activity against Staphylococcus aureus strain 9; type: functional; outline: as §4
Pseudomonas aeruginosa [32] = experiment: Compound tested for the antimicrobial activity against Pseudomonas aeruginosa strain 10; type: functional; outline: as §4
Staphylococcus aureus [33] = experiment: Compound tested for the activity against Staphylococcus aureus strain 7; type: functional; outline: as §4
Pseudomonas aeruginosa [34] = experiment: Compound tested for the antimicrobial activity against Pseudomonas aeruginosa strain 6; type: functional; outline: as §4
Pseudomonas aeruginosa [35] = experiment: Compound tested for the antimicrobial activity against Pseudomonas aeruginosa strain 7; type: functional; outline: as §4
Staphylococcus aureus [36] = experiment: Compound tested for the activity against Staphylococcus aureus strain 6; type: functional; outline: as §4

MIC (Shigella flexneri): 12.5 µg/mL (≈ 5.23 µM)
MIC (Enterobacter cloacae [2]): 50 µg/mL (≈ 20.9 µM)
MIC (Klebsiella pneumoniae): > 100 µg/mL
MIC (Pseudomonas aeruginosa [4]): 12.5 µg/mL (≈ 5.23 µM)
MIC (Proteus mirabilis): > 100 µg/mL
MIC (Enterobacter cloacae [6]): < 0.39 µg/mL
MIC [7]: > 100 µg/mL
MIC (Staphylococcus aureus [8]): 50 µg/mL (≈ 20.9 µM)
MIC (Escherichia coli): 25 µg/mL (≈ 10.5 µM)
MIC [10]: < 0.39 µg/mL
Compound: CC(C)C[C@H](NC(=O)[C@H](Cc1c[nH]cn1)NC(=O)[C@H](CC(C)C)NC(=O)[C@H](Cc1c[nH]c2ccccc12)NC(=O)[C@H](Cc1c[nH]cn1)NC(=O)[C@H](Cc1c[nH]cn1)NC(=O)[C@H](C)NC(=O)[C@H](Cc1c[nH]c2ccccc12)NC(=O)[C@H](Cc1c[nH]cn1)NC(=O)[C@H](Cc1c[nH]cn1)NC(=O)[C@H](Cc1c[nH]c2ccccc12)NC(=O)[C@H](CC(C)C)NC(=O)[C@@H](N)Cc1c[nH]cn1)C(=O)N[C@@H](Cc1c[nH]c2ccccc12)C(=O)N[C@@H](Cc1c[nH]cn1)C(=O)N[C@@H](C)C(=O)N[C@@H](Cc1c[nH]c2ccccc12)C(=O)O (H-HLWHHWAHHWLHLWHAW-OH)
Hemolysis [1]: 0%
Hemolysis [3]: 0%
Hemolysis [5]: 0%
Hemolysis [9]: 0%

MIC (Pseudomonas aeruginosa [4]): > 200 µg/mL
MIC (Staphylococcus aureus [8]): 200 µg/mL (≈ 91.5 µM)
MIC (Escherichia coli): 200 µg/mL (≈ 91.5 µM)
Compound: CC(C)C[C@H](NC(=O)[C@H](CCCCN)NC(=O)[C@H](CCCCN)NC(=O)[C@H](Cc1c[nH]c2ccccc12)NC(=O)[C@H](CCCCN)NC(=O)[C@H](CCCCN)NC(=O)[C@H](CCCCN)NC(=O)[C@H](C)NC(=O)[C@H](CCCCN)NC(=O)[C@H](CCCCN)NC(=O)[C@H](Cc1c[nH]c2ccccc12)NC(=O)[C@H](C)NC(=O)[C@@H](N)CCCCN)C(=O)N[C@@H](C)C(=O)N[C@@H](CCCCN)C(=O)N[C@@H](CCCCN)C(=O)N[C@@H](Cc1c[nH]c2ccccc12)C(=O)O (H-KAWKKAKKKWKKLAKKW-OH)

MIC (Pseudomonas aeruginosa [4]): > 200 µg/mL
MIC (Staphylococcus aureus [8]): > 200 µg/mL
MIC (Escherichia coli): > 200 µg/mL
Compound: CC(C)C[C@H](NC(=O)[C@H](CCCCN)NC(=O)[C@H](CCCCN)NC(=O)[C@H](CC(C)C)NC(=O)[C@H](CC(C)C)NC(=O)[C@H](CCCCN)NC(=O)[C@H](CC(C)C)NC(=O)[C@H](CC(C)C)NC(=O)[C@H](CCCCN)NC(=O)[C@@H](N)CCCCN)C(=O)O (H-KKLLKLLKKL-OH)

MIC (Staphylococcus aureus [11]): > 100 µg/mL
MIC (Pseudomonas aeruginosa [12]): 50 µg/mL (≈ 36.1 µM)
MIC (Pseudomonas aeruginosa [13]): 25 µg/mL (≈ 18 µM)
MIC (Pseudomonas aeruginosa [14]): 12.5 µg/mL (≈ 9.01 µM)
MIC (Staphylococcus aureus [15]): > 100 µg/mL
MIC (Pseudomonas aeruginosa [16]): > 100 µg/mL
MIC (Shigella flexneri): < 0.39 µg/mL
MIC (Enterobacter cloacae [17]): 50 µg/mL (≈ 36.1 µM)
MIC (Pseudomonas aeruginosa [18]): 50 µg/mL (≈ 36.1 µM)
MIC (Pseudomonas aeruginosa [19]): 50 µg/mL (≈ 36.1 µM)
MIC (Staphylococcus aureus [20]): > 100 µg/mL
MIC (Staphylococcus aureus [21]): > 100 µg/mL
MIC (Staphylococcus aureus [22]): > 100 µg/mL
MIC (Staphylococcus aureus [23]): > 100 µg/mL
MIC (Staphylococcus aureus [24]): > 100 µg/mL
MIC (Staphylococcus aureus [25]): > 100 µg/mL
MIC (Klebsiella pneumoniae): > 100 µg/mL
MIC (Pseudomonas aeruginosa [4]): 12.5 µg/mL (≈ 9.01 µM)
MIC (Proteus mirabilis): > 100 µg/mL
MIC (Pseudomonas aeruginosa [26]): 50 µg/mL (≈ 36.1 µM)
MIC [27]: < 0.39 µg/mL
MIC (Enterobacter cloacae [6]): < 0.39 µg/mL
MIC [7]: 12.5 µg/mL (≈ 9.01 µM)
MIC (Staphylococcus aureus [28]): > 100 µg/mL
MIC (Pseudomonas aeruginosa [29]): 50 µg/mL (≈ 36.1 µM)
MIC (Pseudomonas aeruginosa [30]): 25 µg/mL (≈ 18 µM)
MIC (Staphylococcus aureus [8]): 12.5 µg/mL (≈ 9.01 µM)
MIC (Staphylococcus aureus [31]): > 100 µg/mL
MIC (Pseudomonas aeruginosa [32]): 50 µg/mL (≈ 36.1 µM)
MIC (Staphylococcus aureus [33]): > 100 µg/mL
MIC (Pseudomonas aeruginosa [34]): > 100 µg/mL
MIC (Escherichia coli): 25 µg/mL (≈ 18 µM)
MIC (Pseudomonas aeruginosa [35]): 50 µg/mL (≈ 36.1 µM)
MIC (Staphylococcus aureus [36]): > 100 µg/mL
Compound: CC(C)C[C@H](NC(=O)[C@H](CCCCN)NC(=O)[C@H](CC(C)C)NC(=O)[C@H](Cc1c[nH]c2ccccc12)NC(=O)[C@H](CCCCN)NC(=O)[C@@H](N)CCCCN)C(=O)N[C@@H](Cc1c[nH]c2ccccc12)C(=O)N[C@@H](CCCCN)C(=O)N[C@@H](C)C(=O)N[C@@H](Cc1c[nH]c2ccccc12)C(=O)O (H-KKWLKLWKAW-OH)
